{"source": "paper PMC6403082", "about": "(International Journal of Neuropsychopharmacology, 2018)", "key": {"[1]": {"tested_on": "NMDAR in rat primary cortical neurons", "assay": "Intracellular Ca2+ influx", "assay_type": "cell-based", "details": "for Effect on 10 μM NMDA-induced calcium response: 300 μM 7-CK or 10 μM MDL; for EC50: rat primary cortical neurons"}, "[2]": {"target": "mutant NR1-NR2B receptors (NR1 F484A/T518L) (Homo sapiens, UniProt Q05586+Q13224, F484A/T518L)", "sequence (Q13224 27-1484, other chains not shown)": "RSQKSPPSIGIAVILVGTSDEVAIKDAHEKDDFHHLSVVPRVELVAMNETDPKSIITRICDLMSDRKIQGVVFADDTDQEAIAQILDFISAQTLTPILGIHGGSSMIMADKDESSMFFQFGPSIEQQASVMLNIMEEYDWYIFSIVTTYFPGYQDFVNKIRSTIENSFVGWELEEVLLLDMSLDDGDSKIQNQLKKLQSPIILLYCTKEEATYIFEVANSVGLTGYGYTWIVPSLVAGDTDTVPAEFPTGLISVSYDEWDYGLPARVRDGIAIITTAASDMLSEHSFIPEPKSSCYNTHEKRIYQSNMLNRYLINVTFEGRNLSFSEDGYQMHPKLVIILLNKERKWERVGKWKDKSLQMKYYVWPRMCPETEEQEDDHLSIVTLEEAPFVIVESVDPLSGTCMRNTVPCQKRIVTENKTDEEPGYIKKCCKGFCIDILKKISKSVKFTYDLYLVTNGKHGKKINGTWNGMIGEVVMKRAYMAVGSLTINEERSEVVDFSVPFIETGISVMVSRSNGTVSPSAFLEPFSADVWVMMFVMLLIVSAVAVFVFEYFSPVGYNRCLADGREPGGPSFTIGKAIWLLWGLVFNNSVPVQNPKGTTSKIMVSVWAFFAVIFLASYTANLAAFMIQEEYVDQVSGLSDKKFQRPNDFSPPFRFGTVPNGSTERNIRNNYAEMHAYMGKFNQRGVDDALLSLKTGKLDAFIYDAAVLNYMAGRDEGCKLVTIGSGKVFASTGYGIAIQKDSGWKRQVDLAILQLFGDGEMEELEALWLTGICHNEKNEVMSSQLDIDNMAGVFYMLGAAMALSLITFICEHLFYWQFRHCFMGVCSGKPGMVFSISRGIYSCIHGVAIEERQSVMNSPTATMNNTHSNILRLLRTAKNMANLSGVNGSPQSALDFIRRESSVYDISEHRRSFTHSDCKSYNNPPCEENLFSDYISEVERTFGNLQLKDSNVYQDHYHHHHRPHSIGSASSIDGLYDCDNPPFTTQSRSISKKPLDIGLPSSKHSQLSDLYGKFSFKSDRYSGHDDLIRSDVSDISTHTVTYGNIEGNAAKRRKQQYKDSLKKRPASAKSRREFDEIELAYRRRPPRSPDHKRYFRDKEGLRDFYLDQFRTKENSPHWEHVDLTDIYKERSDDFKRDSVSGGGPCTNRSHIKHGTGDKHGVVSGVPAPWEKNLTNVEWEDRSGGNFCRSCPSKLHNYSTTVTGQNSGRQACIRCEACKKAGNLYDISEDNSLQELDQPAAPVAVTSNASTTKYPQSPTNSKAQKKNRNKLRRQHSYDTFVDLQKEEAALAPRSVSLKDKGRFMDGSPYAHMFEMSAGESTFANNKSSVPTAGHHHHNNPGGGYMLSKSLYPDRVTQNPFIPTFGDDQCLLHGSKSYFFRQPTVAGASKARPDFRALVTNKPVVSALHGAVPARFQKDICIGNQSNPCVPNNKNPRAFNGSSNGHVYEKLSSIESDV", "assay": "[3H] MK-801 binding at glycine-site mutant NR1-NR2B", "assay_type": "biochemical", "details": "NR1 F484A/T518L loss-of-function glycine-site mutant vs wild-type NR1-NR2B", "summary_of_the_method": "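Crude membranes from transiently transfected HEK cells (NR1-NR2B, wild-type or NR1 F484A/T518L glycine-site mutant), washed in 10 mM Tris·acetate pH 7.4, homogenised, pelleted at 51 500 × g, all at 4°C. […] Then […] [3H] MK-801 (22.5 Ci/mmol) added for 15 min (nonequilibrium), and filtered. n = 18, 2-tailed t test.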"}, "[3]": {"tested_on": "NMDA, PCP", "assay": "Radioligand displacement, NMDA PCP site", "assay_type": "binding", "details": "30 μM test compound"}, "[4]": {"tested_on": "NMDA, MK-801", "assay": "Radioligand displacement, NMDA MK-801 site", "assay_type": "binding", "details": "30 μM test compound; inhibition >50% considered meaningful"}, "[5]": {"tested_on": "NMDA, polyamine", "assay": "Radioligand displacement, NMDA polyamine site", "assay_type": "binding", "details": "30 μM test compound"}, "[6]": {"tested_on": "NMDA, glutamate", "assay": "Radioligand displacement, NMDA glutamate site", "assay_type": "binding", "details": "30 μM test compound"}, "[7]": {"target": "NMDA, glycine (Homo sapiens, UniProt Q05586)", "assay": "Radioligand displacement, NMDA glycine site", "assay_type": "binding", "details": "30 μM test compound"}, "[8]": {"assay": "mPFC microdialysis of rapastinel", "assay_type": "in vivo", "details": "rat, sc", "summary_of_the_method": "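Freely moving rats had guide cannulae implanted in mPFC (AP +3.2, L +0.5, V −1.5 mm from bregma/dura). After 7 days of recovery, a probe was inserted (3-mm membrane, 50 kDa cutoff) and perfused with aCSF at 1 μL/min (148 NaCl, 4 KCl, 0.8 MgCl2, 1.4 CaCl2, 1.2 Na2HPO4, 0.3 NaH2PO4 mM; pH 7.2). Test compound was given s.c. in sterile saline.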"}, "[9]": {"target": "mutant NR2B (R393E) NMDAR in HEK293 cells (Homo sapiens, UniProt Q05586+Q13224, R393E)", "sequence (Q13224 27-1484 R393E, other chains not shown)": "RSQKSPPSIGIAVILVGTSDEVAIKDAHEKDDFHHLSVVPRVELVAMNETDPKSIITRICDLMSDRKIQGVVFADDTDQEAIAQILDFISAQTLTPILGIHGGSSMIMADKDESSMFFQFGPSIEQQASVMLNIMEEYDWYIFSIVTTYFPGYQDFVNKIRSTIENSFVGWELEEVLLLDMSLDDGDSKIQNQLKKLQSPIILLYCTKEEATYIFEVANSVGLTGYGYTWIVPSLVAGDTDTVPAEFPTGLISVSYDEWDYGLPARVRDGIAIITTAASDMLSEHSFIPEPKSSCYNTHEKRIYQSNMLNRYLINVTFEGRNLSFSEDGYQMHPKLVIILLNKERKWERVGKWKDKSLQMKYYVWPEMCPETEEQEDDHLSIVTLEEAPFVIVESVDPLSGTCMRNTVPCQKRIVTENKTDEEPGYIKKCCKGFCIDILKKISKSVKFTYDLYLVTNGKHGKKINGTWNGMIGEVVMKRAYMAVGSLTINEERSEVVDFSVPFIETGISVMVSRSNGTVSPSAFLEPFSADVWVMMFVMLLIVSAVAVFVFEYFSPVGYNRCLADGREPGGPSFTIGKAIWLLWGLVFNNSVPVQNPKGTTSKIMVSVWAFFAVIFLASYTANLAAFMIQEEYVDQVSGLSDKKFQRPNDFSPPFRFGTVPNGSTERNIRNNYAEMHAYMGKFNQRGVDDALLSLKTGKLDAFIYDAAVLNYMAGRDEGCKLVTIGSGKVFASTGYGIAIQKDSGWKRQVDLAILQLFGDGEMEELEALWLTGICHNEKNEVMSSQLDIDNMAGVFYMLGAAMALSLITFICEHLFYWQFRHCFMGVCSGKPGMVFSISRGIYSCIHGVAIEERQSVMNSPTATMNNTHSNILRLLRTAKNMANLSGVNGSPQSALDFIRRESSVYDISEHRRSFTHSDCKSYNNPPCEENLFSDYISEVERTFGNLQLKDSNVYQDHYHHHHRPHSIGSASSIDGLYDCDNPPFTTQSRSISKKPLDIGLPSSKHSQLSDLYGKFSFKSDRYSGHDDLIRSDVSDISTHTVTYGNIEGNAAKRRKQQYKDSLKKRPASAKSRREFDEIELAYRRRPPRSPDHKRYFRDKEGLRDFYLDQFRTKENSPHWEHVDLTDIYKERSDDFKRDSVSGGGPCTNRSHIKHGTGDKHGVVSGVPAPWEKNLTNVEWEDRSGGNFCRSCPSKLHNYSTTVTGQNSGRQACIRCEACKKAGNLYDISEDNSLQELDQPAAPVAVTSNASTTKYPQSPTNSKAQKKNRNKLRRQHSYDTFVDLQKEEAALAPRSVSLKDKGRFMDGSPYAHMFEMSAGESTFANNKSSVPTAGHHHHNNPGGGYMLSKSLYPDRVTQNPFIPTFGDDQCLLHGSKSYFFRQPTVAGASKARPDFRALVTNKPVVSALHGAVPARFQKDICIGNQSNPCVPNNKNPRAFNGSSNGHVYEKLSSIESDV", "assay": "Intracellular calcium response in HEK cells, NR2B R393E", "assay_type": "cell-based"}, "[10]": {"tested_on": "NMDAR current in rat cortical slices", "details": "100 μM 7-CK; ref Kemp et al., 1988; cited from earlier work"}}, "note": "Read-outs that look alike come from different tables or passages of the source. Peptide text beside a SMILES is read from it.", "data": [{"smiles": "O=C(O)/C(=C/c1c(C(=O)O)[nH]c2cc(Cl)cc(Cl)c12)c1ccccc1", "note": "[MDL]", "values": [{"measurement": "Block of NMDAR activation by 10 μM NMDA and 100 μM D-serine", "setting": "[1]; 10 μM MDL, n = 5", "value": "−98.5 ± 0.2", "unit": "%"}, {"measurement": "Effect on 10 μM NMDA-induced calcium response", "setting": "[1]", "value": "completely abolished"}]}, {"smiles": "NCC(=O)O", "note": "[Glycine, glycine]", "values": [{"measurement": "Enhancement of [3H] MK-801 binding at mutant receptors", "setting": "[2]", "value": "failed to enhance"}]}, {"smiles": "CN[C@]1(c2ccccc2Cl)CCCCC1=O", "note": "[S-ketamine]", "values": [{"measurement": "NMDA, PCP (%) radioligand displacement", "setting": "[3]", "value": 84, "unit": "%"}, {"measurement": "NMDA, MK-801(%) radioligand displacement", "setting": "[4]", "value": 98, "unit": "%"}, {"measurement": "NMDA, polyamine (%) radioligand displacement", "setting": "[5]", "value": "−17", "unit": "%"}, {"measurement": "NMDA, glutamate (%) radioligand displacement", "setting": "[6]", "value": "−6", "unit": "%"}, {"measurement": "IC50", "setting": "[1]; read-out: IC50, inhibition of NMDAR-mediated [Ca2+]i accumulation", "value": "~1000", "unit": "nM"}, {"measurement": "NMDA, glycine (%) radioligand displacement", "setting": "[7]", "value": 0, "unit": "%"}]}, {"smiles": "C[C@@H](O)[C@H](N)C(=O)N1CCC[C@H]1C(=O)N1CCC[C@H]1C(=O)N[C@H](C(N)=O)[C@@H](C)O", "note": "[Rapastinel] (H-TPPT-NH2)", "values": [{"measurement": "level at time molar", "setting": "[8]; brain (mPFC) microdialysate, 10 mg/kg", "value": "~30", "unit": "nM"}, {"measurement": "Tmax", "setting": "[8]; in vivo", "value": "~20", "unit": "min"}, {"measurement": "half-life", "setting": "[8]; in vivo", "value": "~20", "unit": "min"}]}, {"smiles": "N[C@@H](CCC(=O)O)C(=O)O", "note": "[glutamate]", "values": [{"measurement": "Receptor activation, % of 1 μM glutamate, mutated NR2B (R393E)", "setting": "[9]", "value": "22.6 ± 1.2", "unit": "%"}]}, {"smiles": "N[C@H](CO)C(=O)O", "note": "[D-serine]", "values": [{"measurement": "EC50", "setting": "[1]; read-out: EC50, [Ca2+]i mobilization (D-serine)", "value": 290, "unit": "nM"}]}, {"smiles": "CN[C@@]1(c2ccccc2Cl)CCCCC1=O", "note": "[R-ketamine]", "values": [{"measurement": "NMDA, PCP (%) radioligand displacement", "setting": "[3]", "value": 88, "unit": "%"}, {"measurement": "NMDA, MK-801(%) radioligand displacement", "setting": "[4]", "value": 89, "unit": "%"}, {"measurement": "NMDA, polyamine (%) radioligand displacement", "setting": "[5]", "value": 1, "unit": "%"}, {"measurement": "NMDA, glutamate (%) radioligand displacement", "setting": "[6]", "value": 6, "unit": "%"}, {"measurement": "NMDA, glycine (%) radioligand displacement", "setting": "[7]", "value": "−5", "unit": "%"}]}, {"smiles": "CNC1(c2ccccc2Cl)CCCCC1=O", "note": "(racemic) [(R,S)-ketamine]", "values": [{"measurement": "NMDA, PCP (%) radioligand displacement", "setting": "[3]", "value": 94, "unit": "%"}, {"measurement": "NMDA, MK-801(%) radioligand displacement", "setting": "[4]", "value": 96, "unit": "%"}, {"measurement": "NMDA, polyamine (%) radioligand displacement", "setting": "[5]", "value": "−16", "unit": "%"}, {"measurement": "NMDA, glutamate (%) radioligand displacement", "setting": "[6]", "value": "−5", "unit": "%"}, {"measurement": "NMDA, glycine (%) radioligand displacement", "setting": "[7]", "value": 17, "unit": "%"}]}, {"smiles": "CN[C@H](CC(=O)O)C(=O)O", "note": "[NMDA, N-methyl-D-aspartate]", "values": [{"measurement": "EC50", "setting": "[1]; read-out: EC50, [Ca2+]i mobilization (NMDA)", "value": 2800, "unit": "nM"}]}, {"smiles": "N[C@H](CCCP(=O)(O)O)C(=O)O", "note": "[(2R)-amino-5-phosphonopentanoate]", "values": [{"measurement": "Effect on calcium response to NMDA + rapastinel + 7-CK", "setting": "[1]; 100 μM co-infused", "value": "inhibited the calcium response"}]}, {"smiles": "O=C(O)c1cc(O)c2ccc(Cl)cc2n1", "note": "[7-CK, 7-chlorokynurenic acid]", "values": [{"measurement": "Effect on NMDAR current in rat cortical slices", "setting": "[10]", "value": "completely blocked"}, {"measurement": "Effect on 10 μM NMDA-induced calcium response", "setting": "[1]", "value": "completely abolished"}]}]}
